Entries after “also recorded” stand apart in the source; their conditions may differ.
Columns and labels:
[1] = system: lung carcinoma xenografts; conditions: cited from earlier work
[2] = system: subcutaneous human tumor xenografts; conditions: oral administration; lung, prostate, pancreatic, glioma, colon, breast; cited from earlier work
[3] = system: prostate carcinoma cells; conditions: in vitro; cited from earlier work
[4] = system: carcinoma cells in three-dimensional culture; conditions: 0.1 µM; cited from earlier work
[5] = system: 4T1 lung metastases; assay: Spontaneous 4T1 breast to lung metastasis; assay type: in vivo, Balb/c mice; conditions: 150 mg/kg p.o. b.i.d. for 15 days
[6] = PND-1186 levels in tumor samples by HPLC and mass spectroscopy; assay type: in vivo, Balb/c mice; conditions: for maximal PND-1186 in tumors / time to maximal PND-1186 in tumors: subcutaneous 4T1 tumors
[7] = Pharmacokinetic; assay type: in vivo, Balb/c mice; conditions: plasma; for Cmax: mice
[8] = Body weight and toxicity in mouse studies; assay type: in vivo
[9] = Water solubility; assay type: physicochemical
[10] = system: 4T1 tumor blood vessels (CD31); assay: Anti-CD31 staining of 4T1 orthotopic tumors; assay type: in vivo, Balb/c mice; conditions: 150 mg/kg p.o. b.i.d.
[11] = system: p130Cas Tyr-410 phosphorylation (pY410Cas); assay: Immunoblotting of tumor p130Cas Tyr-410 phosphorylation in 4T1 tumors; assay type: in vivo, Balb/c mice
[12] = system: tumor-associated splenomegaly; assay: Spleen weight in 4T1 tumor-bearing mice; assay type: in vivo, Balb/c mice
[13] = system: TNFα-stimulated IL-6 production in 4T1 cells; assay: IL-6 ELISA of TNFα-stimulated 4T1 cells; assay type: cell-based, murine; conditions: 0.25 to 1.0 µM, TNFα 10 ng/ml, 24 h
[14] = system: 4T1 orthotopic breast carcinoma tumors; assay: Orthotopic 4T1 breast carcinoma tumor growth; assay type: in vivo, Balb/c mice
[15] = target: FAK Tyr-397 phosphorylation (pY397 FAK) (Mus musculus, UniProt P34152); assay: Immunoblotting of tumor FAK Tyr-397 phosphorylation in 4T1 tumors; assay type: in vivo, Balb/c mice
[16] = system: MDA-MB-231 orthotopic tumors; assay: Orthotopic MDA-MB-231 tumor growth; assay type: in vivo, SCID mice; conditions: 0.5 mg/ml ad libitum, Day 27 (15 days of administration)
[17] = target: FAK pY397 phosphorylation (Homo sapiens, UniProt Q05397); assay: Immunoblotting of FAK pY397 in MDA-MB-231 tumors; assay type: in vivo; conditions: 0.5 mg/ml ad libitum
In short: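 From day 12 (palpable tumors), mice drank 5% sucrose or 0.5 mg/ml compound in 5% sucrose ad libitum. Tumor growth was followed to Day 70; final tumors were weighed and lysed for immunoblot of the FAK pY397 to total FAK ratio (n=11 control, 13 treated).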

[18] = system: adherent cell proliferation; conditions: 1.0 µM; cited from earlier work
[19] = system: cell motility; conditions: 0.1 to 1.0 µM; cited from earlier work
[20] = system: pY118 paxillin; assay: Immunoblotting of pY118 paxillin in orthotopic 4T1 tumors; assay type: in vivo, Balb/c mice; conditions: 0.5 mg/ml ad libitum
[21] = system: suspended MDA-MB-231 cells; assay: Apoptosis assay; assay type: cell-based, human; conditions: concentrations up to 10 µM, within 6 h
In short: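 Suspended MDA-MB-231 cells exposed to test compound or DMSO for 1 h or 6 h, then stained with FITC-annexin V for 30 min and analysed by flow cytometry within 1 h. Quadrant gates were set from autofluorescence (negative) and staurosporine 1 µM (positive) controls. Apoptosis is the percent of annexin V-positive cells.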

[22] = system: MDA-MB-231 cells in lungs; assay: Experimental metastasis assay; assay type: in vivo, nude mice; conditions: 150 mg/kg p.o. pre-administered, 1 and 6 h after cell injection
[23] = system: Src activity; conditions: adherent or suspended 4T1 cells; cited from earlier work
[24] = system: glioma tumor; conditions: mice; cited from earlier work
[25] = 0.5 mg/ml ad libitum, orthotopic 4T1 tumors

FAK Tyr-397 phosphorylation (pY397 FAK), sequence (P34152 whole entry): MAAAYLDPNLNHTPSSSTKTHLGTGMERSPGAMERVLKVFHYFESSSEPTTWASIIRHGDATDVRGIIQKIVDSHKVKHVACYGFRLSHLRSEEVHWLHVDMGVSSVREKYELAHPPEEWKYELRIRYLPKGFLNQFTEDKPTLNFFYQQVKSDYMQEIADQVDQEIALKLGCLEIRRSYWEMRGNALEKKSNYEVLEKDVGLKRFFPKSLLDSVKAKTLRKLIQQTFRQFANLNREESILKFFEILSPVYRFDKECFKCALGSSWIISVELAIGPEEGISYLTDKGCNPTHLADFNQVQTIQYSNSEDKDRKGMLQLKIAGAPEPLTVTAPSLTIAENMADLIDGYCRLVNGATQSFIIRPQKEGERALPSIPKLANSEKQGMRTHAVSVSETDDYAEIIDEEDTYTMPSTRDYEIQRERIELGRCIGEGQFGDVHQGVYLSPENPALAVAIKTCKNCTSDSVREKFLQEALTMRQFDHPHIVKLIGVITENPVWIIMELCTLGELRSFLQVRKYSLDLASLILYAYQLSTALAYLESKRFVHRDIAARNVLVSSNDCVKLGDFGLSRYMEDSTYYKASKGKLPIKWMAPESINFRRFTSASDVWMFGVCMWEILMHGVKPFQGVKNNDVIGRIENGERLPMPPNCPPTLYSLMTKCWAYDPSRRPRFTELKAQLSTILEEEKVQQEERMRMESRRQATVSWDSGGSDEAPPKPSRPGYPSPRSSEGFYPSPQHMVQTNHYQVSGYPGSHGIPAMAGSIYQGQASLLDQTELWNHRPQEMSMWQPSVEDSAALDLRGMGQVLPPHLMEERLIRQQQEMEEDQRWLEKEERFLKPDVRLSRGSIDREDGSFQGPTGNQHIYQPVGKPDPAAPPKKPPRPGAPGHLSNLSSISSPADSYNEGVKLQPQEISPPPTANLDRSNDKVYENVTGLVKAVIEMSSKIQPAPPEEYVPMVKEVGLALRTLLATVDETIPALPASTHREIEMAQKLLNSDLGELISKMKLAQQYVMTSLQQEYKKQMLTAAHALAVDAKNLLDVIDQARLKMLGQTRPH
FAK pY397 phosphorylation, sequence (Q05397 whole entry): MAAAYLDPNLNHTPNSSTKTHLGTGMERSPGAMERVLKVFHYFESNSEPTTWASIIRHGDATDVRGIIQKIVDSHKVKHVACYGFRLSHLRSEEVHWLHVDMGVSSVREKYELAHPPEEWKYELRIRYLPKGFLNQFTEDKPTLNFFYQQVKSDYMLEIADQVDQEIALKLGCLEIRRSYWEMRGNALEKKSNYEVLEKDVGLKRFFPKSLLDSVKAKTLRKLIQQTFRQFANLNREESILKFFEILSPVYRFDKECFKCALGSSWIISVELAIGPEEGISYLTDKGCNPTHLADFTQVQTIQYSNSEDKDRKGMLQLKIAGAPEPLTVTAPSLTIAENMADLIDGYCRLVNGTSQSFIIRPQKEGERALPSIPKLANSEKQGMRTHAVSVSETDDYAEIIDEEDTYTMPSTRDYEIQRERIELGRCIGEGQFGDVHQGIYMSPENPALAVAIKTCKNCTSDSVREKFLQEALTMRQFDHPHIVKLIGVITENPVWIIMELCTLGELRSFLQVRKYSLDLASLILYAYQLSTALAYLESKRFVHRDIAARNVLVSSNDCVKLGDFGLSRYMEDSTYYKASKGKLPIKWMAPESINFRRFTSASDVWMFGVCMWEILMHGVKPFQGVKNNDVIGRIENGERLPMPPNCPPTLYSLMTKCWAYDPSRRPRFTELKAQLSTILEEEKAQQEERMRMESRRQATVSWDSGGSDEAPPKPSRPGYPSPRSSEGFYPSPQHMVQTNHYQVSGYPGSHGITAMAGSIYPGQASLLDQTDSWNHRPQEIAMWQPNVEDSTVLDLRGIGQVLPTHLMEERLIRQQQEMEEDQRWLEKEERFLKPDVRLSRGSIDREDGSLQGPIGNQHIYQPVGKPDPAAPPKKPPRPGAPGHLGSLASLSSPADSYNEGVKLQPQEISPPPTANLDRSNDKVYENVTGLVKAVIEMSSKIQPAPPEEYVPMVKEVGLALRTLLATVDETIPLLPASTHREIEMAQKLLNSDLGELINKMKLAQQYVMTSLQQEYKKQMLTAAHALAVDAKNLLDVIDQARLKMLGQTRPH

For `CN(c1ncccc1CNc1nc(Nc2ccc3c(c2)CC(=O)N3)ncc1C(F)(F)F)S(C)(=O)=O` [PF-562,271], which tumor microvessel density [1] is on record?
The tumor microvessel density was “reduced tumor microvessel density”.

And the “growth of subcutaneous human tumor xenografts” value [2]?
Its value is “reduces the growth”.

Which “prostate carcinoma cell motility” value [3] does the source give for `CS(=O)(=O)c1cccc(CNc2nc(Nc3ccc4c(c3)CCC(=O)N4)ncc2C(F)(F)F)c1` [PF-573,228] here?
The value was “prevented prostate carcinoma cell motility in vitro”.

Which results are given for `CNC(=O)c1ccccc1Nc1cc(Nc2ccc(N3CCOCC3)cc2OC)ncc1C(F)(F)F` [PND-1186]?
carcinoma cell apoptosis under three-dimensional culture conditions [4]: selectively promotes carcinoma cell apoptosis; mice with high lung metastatic burden [5]: no mice with a high metastatic burden; maximal PND-1186 in tumors ([6]; 30 mg/kg single i.p.): 0.75 µg/g; time to maximal PND-1186 in tumors ([6]; 30 mg/kg single i.p.): ≤ 1 h; maximal PND-1186 in tumors ([6]; 100 mg/kg single i.p.): 16.1 µg/g; time to maximal PND-1186 in tumors ([6]; 100 mg/kg single i.p.): ≤ 1 h; concentration at 7 days ([6]; Balb/c, mouse, tumor, oral, 0.5 mg/ml): 522 ng/g; Cmax ([7]; 30 mg/kg i.p.): 34.8 µM; bioavailability ([7]; Balb/c, mouse, ip, 30 mg/kg): 31.1%; bioavailability ([7]; Balb/c, mouse, ip, 100 mg/kg): 42.2%; Cmax ([7]; Balb/c, mouse, ip, 100 mg/kg, CMAX, 100 mg/kg i.p.): 117 µM; concentration at 7 days ([7]; Balb/c, mouse, oral, 0.5 mg/ml): 1.2 µM; bioavailability ([7]; Balb/c, mouse, po, 150 mg/kg): 14.8%; toxicity or weight loss ([8]; 0.5 mg/ml ad libitum administration): no signs of toxicity or weight loss; also recorded: without toxicity or weight loss; effect on total body weight ([8]; 150 mg/kg p.o. b.i.d., 4T1 tumor-bearing Balb/c mice): without affects on total body weight; solubility [9]: > 20 mg/mL; vascular differences by anti-CD31 staining [10]: no major vascular differences; p130Cas pY410 phosphorylation in primary 4T1 tumors [11, 25]: sufficient to inhibit; p130Cas Tyr-410 phosphorylation (pY410Cas) in tumors ([11]; 100 mg/kg single i.p., subcutaneous 4T1 tumors, by 3 h): significantly reduced; spleen size ([12]; 0.5 mg/ml ad libitum): of normal size; spleen appearance ([12]; 150 mg/kg p.o. b.i.d.): healthy and indistinguishable from non-treated, non-tumor bearing mice; spleen weight, vehicle-treated over PND-1186-treated mice ([12]; 150 mg/kg p.o. b.i.d.): > 2 fold; IL-6 release [13]: inhibited IL-6 release in a dose-dependent manner; tumor size by caliper measurements versus control ([14]; 0.5 mg/ml ad libitum, Day 13): tumor size was significantly different; reduction of final tumor volume compared to vehicle control ([14]; 150 mg/kg p.o. b.i.d., 16 days): 3 fold; tumor volume compared to vehicle control ([14]; 150 mg/kg p.o. b.i.d., Day 7): significantly reduced tumor volume; FAK pY397 phosphorylation in primary 4T1 tumors [15, 25]: sufficient to inhibit; tumor FAK pY397 phosphorylation at 12 h ([15]; 30 mg/kg single i.p., subcutaneous 4T1 tumors, 12 h): not significantly inhibited; tumor size by caliper measurements versus control [16]: control tumors were significantly larger; FAK pY397 phosphorylation in MDA-MB-231 tumors [17]: significantly reduce; adherent cell proliferation [18]: limited inhibitory effects on adherent cell proliferation; cell motility [19]: prevents cell motility in a dose-dependent fashion; pY118 paxillin phosphorylation in tumors [20]: inhibited; MDA-MB-231 apoptosis by annexin V binding [21]: did not promote MDA-MB-231 apoptosis; accumulation of tumor cells in the lungs [22]: significantly inhibited the accumulation of tumor cells in the lungs; Src activity [23]: does not inhibit Src activity

With `CNC(=O)c1ccccc1Nc1nc(Nc2ccc(N3CCOCC3)cc2OC)ncc1Cl` [TAE-226] as the compound, how does the glioma tumor growth [24] read?
Its glioma tumor growth is “can prevent glioma tumor growth in mice”.
